The results in this text go back to ChEMBL document CHEMBL1156002, “Synthesis, Raman, FT-IR, NMR spectroscopic characterization, antimicrobial activity, cytotoxicity and DNA binding of new mixed aza-oxo-thia macrocyclic compounds” (2009).

Assay [1] relates to Mycolicibacterium smegmatis. Nature of the assay: Antibacterial activity against Mycobacterium smegmatis CCM 2067 at 10 IU after 24 hrs by agar disk diffusion assay. Format: functional. The procedure, abridged: (§1)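 Disk diffusion with sterile 6 mm discs loaded with DMSO solutions of the test agents and placed on inoculated agar. Bacteria were pre-grown in Nutrient Broth at 30 °C for 24 h, and plates were incubated at 35 °C for 24 h. Each plate carried a reference antibiotic disc matched to the organism, and a DMSO-only solvent control was run.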
Background: In agar diffusion tests the substance spreads into inoculated agar from a disc or well.

Assay [2] deals with Pseudomonas aeruginosa. In words: Antibacterial activity against Pseudomonas aeruginosa ATCC 27853 at 10 IU after 24 hrs by agar disk diffusion assay. It is filed as functional. The procedure, abridged:
as §1

Assay [3] relates to Bacillus cereus. In words: Antibacterial activity against Bacillus cereus ATCC 7064 at 10 IU after 24 hrs by agar disk diffusion assay. It is filed as functional. The procedure, abridged: as §1
Assay [4] concerns Staphylococcus aureus. In words: Antibacterial activity against Staphylococcus aureus ATCC 6538 at 10 IU after 24 hrs by agar disk diffusion assay. It is filed as functional. The procedure, abridged:
as §1

The subject of assay [5] is Escherichia coli. Nature of the assay: Antibacterial activity against Escherichia coli ATCC 11230 at 10 IU after 24 hrs by agar disk diffusion assay. It is filed as functional. The procedure, abridged: as §1
Assay [6] has as its system Listeria monocytogenes. In words: Antibacterial activity against Listeria monocytogenes ATCC 15313 at 10 IU after 24 hrs by agar disk diffusion assay. It is filed as functional. The procedure, abridged:
as §1

Assay [7] deals with Proteus vulgaris. Nature of the assay: Antibacterial activity against Proteus vulgaris ATCC 8427 at 10 IU after 24 hrs by agar disk diffusion assay. It is filed as functional. The method, boiled down:
as §1

For assay [8], the system named is Klebsiella pneumoniae. In words: Antibacterial activity against Klebsiella pneumoniae UC57 at 10 IU after 24 hrs by agar disk diffusion assay. It is filed as functional. The procedure, abridged:
as §1

The subject of assay [9] is Micrococcus luteus. Nature of the assay: Antibacterial activity against Micrococcus luteus La 2971 at 10 IU after 24 hrs by agar disk diffusion assay. It is filed as functional. The method, boiled down: as §1
The subject of assay [10] is Listeria monocytogenes. Nature of the assay: Antibacterial activity against Listeria monocytogenes ATCC 15313 at 30 ug after 24 hrs by agar disk diffusion assay. Format: functional. As to conditions: ATCC 15313, 24 h, read-out: IZ. The procedure, abridged:
as §1

The test system of assay [11] is Bacillus cereus. Nature of the assay: Antibacterial activity against Bacillus cereus ATCC 7064 at 30 ug after 24 hrs by agar disk diffusion assay. Format: functional. The settings on record: ATCC 7064, 24 h, read-out: IZ. The procedure, abridged: as §1
For assay [12], the system named is Proteus vulgaris. Nature of the assay: Antibacterial activity against Proteus vulgaris ATCC 8427 at 30 ug after 24 hrs by agar disk diffusion assay. It is filed as functional. The settings on record: ATCC 8427, 24 h, read-out: IZ. The procedure, abridged:
as §1

In assay [13] the test system is Escherichia coli. Nature of the assay: Antibacterial activity against Escherichia coli ATCC 11230 at 30 ug after 24 hrs by agar disk diffusion assay. As to conditions: ATCC 11230, 24 h, read-out: IZ. Format: functional. The method, boiled down: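 Bacteria pre-grown in Nutrient Broth at 30 °C for 24 h. Sterile 6 mm discs loaded with compound solutions freshly made in DMSO were placed on inoculated agar and incubated at 35 °C for 24 h. The medium was supplemented with DMSO as a solvent control, and an appropriate reference antibiotic disc was added to each plate.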

Assay [14] deals with Klebsiella pneumoniae. Nature of the assay: Antibacterial activity against Klebsiella pneumoniae UC57 at 30 ug after 24 hrs by agar disk diffusion assay. Format: functional. As to conditions: UC57, 24 h, read-out: IZ. The method, boiled down: as §1
Assay [15] has as its system Micrococcus luteus. In words: Antibacterial activity against Micrococcus luteus La 2971 at 30 ug after 24 hrs by agar disk diffusion assay. Format: functional. As to conditions: La 2971, 24 h, read-out: IZ. The procedure, abridged:
as §1

For assay [16], the system named is Pseudomonas aeruginosa. Nature of the assay: Antibacterial activity against Pseudomonas aeruginosa ATCC 27853 at 30 ug after 24 hrs by agar disk diffusion assay. Format: functional. As to conditions: ATCC 27853, 24 h, read-out: IZ. The method, boiled down:
as §1

Assay [17] concerns Mycolicibacterium smegmatis. Nature of the assay: Antibacterial activity against Mycobacterium smegmatis CCM 2067 at 30 ug after 24 hrs by agar disk diffusion assay. The settings on record: CCM 2067, 24 h, read-out: IZ. Format: functional. The procedure, abridged:
as §1

Assay [18] has as its system Staphylococcus aureus. Nature of the assay: Antibacterial activity against Staphylococcus aureus ATCC 6538 at 30 ug after 24 hrs by agar disk diffusion assay. It is filed as functional. As to conditions: ATCC 6538, 24 h, read-out: IZ. The procedure, abridged:
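Sterile 6 mm paper discs were loaded with ligand solution freshly prepared in DMSO and placed on inoculated agar. The inoculum came from broth cultures: bacteria in Nutrient Broth at 30 °C for 24 h, yeasts in Malt Extract Broth for 48 h. Plates were incubated at 35 °C for 24 h (bacteria) or 25 °C for 72 h (yeasts). A DMSO solvent control and a reference antibiotic disc were included on each plate.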

The next assay has as its system Candida albicans. In words: Antifungal activity against Candida albicans ATCC 10231 after 24 hrs by broth micro dilution method. It is filed as functional. The procedure, abridged:
(§2)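 Broth microdilution was run in cation-adjusted Mueller Hinton Broth. Compounds were dissolved in DMSO at 2 mg mL^-1 and serially diluted two-fold. Yeast precultures were grown in Malt Extract Broth for 48 h. The final inoculum was about 10⁶ cfu mL^-1, and plates were incubated at 37 °C for 24 h. The MIC was read from this series.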

Assay [19] has as its system Hanseniaspora guilliermondii. In words: Antifungal activity against Hanseniaspora guilliermondii DSM 3432 at 100 ug after 72 hrs by agar disk diffusion assay. It is filed as functional, organism-based. The method, boiled down: (§3)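 Yeasts were pre-grown in Malt Extract Broth for 48 h. Sterile 6 mm discs loaded with compound solutions freshly made in DMSO were placed on inoculated agar and incubated at 25 °C for 72 h. The medium was supplemented with DMSO as a solvent control, and an appropriate reference antifungal disc was added to each plate.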

The test system of assay [20] is Kluyveromyces marxianus. Nature of the assay: Antifungal activity against Kluyveromyces fragilis NRRL 2415 at 100 ug after 72 hrs by agar disk diffusion assay. It is filed as functional, organism-based. The procedure, abridged: as §3
In assay [21] the test system is Debaryomyces hansenii. Nature of the assay: Antifungal activity against Debaryomyces hansenii DSM 70238 after 24 hrs by broth micro dilution method. Format: functional. The procedure, abridged:
as §2

The test system of assay [22] is Hanseniaspora guilliermondii. Nature of the assay: Antifungal activity against Hanseniaspora guilliermondii DSM 3432 after 24 hrs by broth micro dilution method. It is filed as functional. The method, boiled down: as §2
Assay [23] has as its system Rhodotorula mucilaginosa. Nature of the assay: Antifungal activity against Rhodotorula rubra DSM 70403 at 100 ug after 72 hrs by agar disk diffusion assay. Format: functional, organism-based. The method, boiled down: as §3
In assay [24] the test system is Debaryomyces hansenii. In words: Antifungal activity against Debaryomyces hansenii DSM 70238 at 100 ug after 72 hrs by agar disk diffusion assay. It is filed as functional, organism-based. The method, boiled down:
as §3

Assay [25] deals with Rhodotorula mucilaginosa. In words: Antifungal activity against Rhodotorula rubra DSM 70403 after 24 hrs by broth micro dilution method. Format: functional. The procedure, abridged: as §2
The test system of assay [26] is Kluyveromyces marxianus. Nature of the assay: Antifungal activity against Kluyveromyces fragilis NRRL 2415 after 24 hrs by broth micro dilution method. Format: functional. The procedure, abridged: as §2
The subject of assay [27] is Klebsiella pneumoniae. Nature of the assay: Antibacterial activity against Klebsiella pneumoniae UC57 after 24 hrs by broth micro dilution method. Format: functional.
Assay [28] relates to Micrococcus luteus. Nature of the assay: Antibacterial activity against Micrococcus luteus La 2971 after 24 hrs by broth micro dilution method. Format: functional.
In assay [29] the test system is Mycolicibacterium smegmatis. In words: Antibacterial activity against Mycobacterium smegmatis CCM 2067 after 24 hrs by broth micro dilution method. Format: functional.
Assay [30] relates to Pseudomonas aeruginosa. Nature of the assay: Antibacterial activity against Pseudomonas aeruginosa ATCC 27853 after 24 hrs by broth micro dilution method. It is filed as functional.
The test system of assay [31] is Bacillus cereus. In words: Antibacterial activity against Bacillus cereus ATCC 7064 after 24 hrs by broth micro dilution method. It is filed as functional.
Assay [32] deals with Staphylococcus aureus. In words: Antibacterial activity against Staphylococcus aureus ATCC 6538 after 24 hrs by broth micro dilution method. Format: functional.
In assay [33] the test system is Proteus vulgaris. Nature of the assay: Antibacterial activity against Proteus vulgaris ATCC 8427 after 24 hrs by broth micro dilution method. It is filed as functional.
Assay [34] has as its system Listeria monocytogenes. In words: Antibacterial activity against Listeria monocytogenes ATCC 15313 after 24 hrs by broth micro dilution method. It is filed as functional.
In assay [35] the test system is Escherichia coli. In words: Antibacterial activity against Escherichia coli ATCC 11230 after 24 hrs by broth micro dilution method. It is filed as functional.

On to `CC1(C)S[C@@H]2[C@H](NC(=O)Cc3ccccc3)C(=O)N2[C@H]1C(=O)O` [PENICILLIN G], for which the “inhibition zone (IZ)” value in [1] is listed as 15 mm; with Pseudomonas aeruginosa [2] it was 36 mm; with Bacillus cereus [3], 8 mm; in the assay on Staphylococcus aureus [4], 13 mm; with Escherichia coli [5] it was 18 mm; with Listeria monocytogenes [6], 10 mm. Further, the “inhibition zone (IZ)” value in the assay on Proteus vulgaris [7] was found to be 14 mm; in the assay on Klebsiella pneumoniae [8] it was 18 mm; with Micrococcus luteus [9], 10 mm.
As for `CN(C)[C@@H]1C(O)=C(C(N)=O)C(=O)[C@@]2(O)C(O)=C3C(=O)c4c(O)cccc4[C@@](C)(O)[C@H]3C[C@@H]12` [TETRACYCLINE], the zone of inhibition at 30 µg/disc in the assay on Listeria monocytogenes [10] stood at 28 mm; with Bacillus cereus [11] it was 34 mm; in the assay on Proteus vulgaris [12] it was 25 mm; in the assay on Escherichia coli [13], 28 mm; in the assay with Klebsiella pneumoniae [14], 30 mm; with Micrococcus luteus [15], 26 mm. In addition, the zone of inhibition at 30 µg/disc in the assay with Pseudomonas aeruginosa [16] was 22 mm; in [17], 24 mm; with Staphylococcus aureus [18], 26 mm.
Regarding `CN[C@H](CC(C)C)C(=O)N[C@H]1C(=O)N[C@@H](CC(N)=O)C(=O)N[C@H]2C(=O)N[C@H]3C(=O)N[C@H](C(=O)N[C@H](C(=O)O)c4cc(O)cc(O)c4-c4cc3ccc4O)[C@H](O)c3ccc(c(Cl)c3)Oc3cc2cc(c3O[C@@H]2O[C@H](CO)[C@@H](O)[C@H](O)[C@H]2O[C@H]2C[C@](C)(N)[C@H](O)[C@H](C)O2)Oc2ccc(cc2Cl)[C@H]1O` [VANCOMYCIN], the zone of inhibition at 30 µg/disc with Listeria monocytogenes [10] stood at 26 mm; with Bacillus cereus [11], 10 mm; in the assay with Proteus vulgaris [12], 18 mm; in the assay on Escherichia coli [13], 22 mm; in the assay on Klebsiella pneumoniae [14] it was 22 mm; in the assay on Micrococcus luteus [15], 20 mm. Moreover, the zone of inhibition at 30 µg/disc in the assay with Pseudomonas aeruginosa [16] is 34 mm; in [17], 20 mm; in the assay on Staphylococcus aureus [18], 13 mm.
For NYSTATIN, the MIC (commonly the smallest concentration in the dilution series that meets the test's criterion for growth inhibition) was 3.12 µg/mL in the assay on Candida albicans; 12.5 µg/mL against Debaryomyces hansenii [21]; 3.12 µg/mL in assay [22]; 6.25 µg/mL with Rhodotorula mucilaginosa [25]; 6.25 µg/mL against Kluyveromyces marxianus [26]. In addition, the inhibition zone (IZ) was 21 mm in [19], 20 mm in the assay on Kluyveromyces marxianus [20], 18 mm with Rhodotorula mucilaginosa [23] and 16 mm in the assay on Debaryomyces hansenii [24].
Turning to `CO/N=C(\C(=O)N[C@@H]1C(=O)N2C(C(=O)O)=C(COC(C)=O)CS[C@H]12)c1csc(N)n1` [CEFOTAXIME], the zone of inhibition at 30 µg/disc is 16 mm in the assay with Listeria monocytogenes [10]; 54 mm with Bacillus cereus [11]; 14 mm in the assay on Proteus vulgaris [12]; 10 mm in the assay with Escherichia coli [13]; 13 mm in the assay with Klebsiella pneumoniae [14]; 18 mm in the assay with Micrococcus luteus [15]. Moreover, the values for the zone of inhibition at 30 µg/disc (in the assay on Pseudomonas aeruginosa [16]; in [17]; with Staphylococcus aureus [18]) were 32 mm, 11 mm and 12 mm, respectively.
As for GENTAMICIN, the MIC against Klebsiella pneumoniae [27] stood at 6.25 µg/mL; against Micrococcus luteus [28], 25 µg/mL; in assay [29], 12.5 µg/mL; against Pseudomonas aeruginosa [30], 6.25 µg/mL; in the assay on Bacillus cereus [31] it was 6.25 µg/mL; against Staphylococcus aureus [32], 25 µg/mL. The figures for the MIC in the assay with Proteus vulgaris [33], against Listeria monocytogenes [34] and against Escherichia coli [35] were 6.25 µg/mL, 12.5 µg/mL and 6.25 µg/mL, respectively.
